In ChEMBL document CHEMBL1156597, “Structure-activity relationship of kahalalide F synthetic analogues” (J Med Chem, 2008):

Columns and labels:
[1] = Cytotoxicity against human IGROV-ET cells after 48 hrs by SRB assay; type: functional; settings: for CC50: read-out: LC50 (the source's name)
How it was run: (§1)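 Cells grown in RPMI 1640 with 10% FBS and penicillin/streptomycin at 37 °C and 5% CO₂, trypsinized, then seeded at 5 × 10³/well. After 18 h drug-free attachment, samples in DMSO/EtOH/PBS (0.5:0.5:99) were added for 48 h continuous exposure. Cells were fixed with cold TCA (1 h, 4 °C) and stained with SRB (10 min). Tris-solubilized stain read at 490 nm. Triplicate wells, mean ± SD; GI₅₀ derived.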

HeLa = experiment: Cytotoxicity against human HeLa cells after 48 hrs by SRB assay; type: functional; settings: for CC50: read-out: LC50 (the source's name); how it was run: as §1
LoVo [2] = experiment: Cytotoxicity against human LoVo cells after 48 hrs by SRB assay; type: functional; settings: for CC50: read-out: LC50 (the source's name)
[3] = Cytotoxicity against human HeLa-APL cells after 48 hrs by SRB assay; type: functional; how it was run: as §1
LoVo [4] = experiment: Cytotoxicity against human doxorubicin resistant LoVo cells after 48 hrs by SRB assay; type: functional; settings: for CC50: read-out: LC50 (the source's name); how it was run: as §1
A549 = experiment: Cytotoxicity against human A549 cells after 48 hrs by SRB assay; type: functional, cell-based; settings: Homo sapiens, A549, 48 h; for GI50: read-out: GI50; how it was run: as §1
[5] = Cytotoxicity against human IGROV cells after 48 hrs by SRB assay; type: functional; settings: for CC50: read-out: LC50 (the source's name); how it was run: as §1
DU-145 = experiment: Cytotoxicity against human DU145 cells after 48 hrs by SRB assay; type: functional, cell-based; settings: Homo sapiens, DU-145, 48 h; for CC50: read-out: LC50 (the source's name); how it was run: as §1
LNCaP = experiment: Cytotoxicity against human LNcaP cells after 48 hrs by SRB assay; type: functional; settings: for CC50: read-out: LC50 (the source's name); how it was run: as §1
SK-MEL-28 = experiment: Cytotoxicity against human SK-MEL-28 cells after 48 hrs by SRB assay; type: functional, cell-based; settings: Homo sapiens, SK-MEL-28, 48 h; for GI50: read-out: GI50; for CC50: read-out: LC50 (the source's name); how it was run: as §1
PANC-1 = experiment: Cytotoxicity against human PANC1 cells after 48 hrs by SRB assay; type: functional; settings: PANC-1, 48 h; for CC50: read-out: LC50 (the source's name); how it was run: as §1
HT-29 = experiment: Cytotoxicity against human HT29 cells after 48 hrs by SRB assay; type: functional, cell-based; settings: Homo sapiens, HT-29, 48 h; for CC50: read-out: LC50 (the source's name); how it was run: as §1
K562 = experiment: Cytotoxicity against human K562 cells after 48 hrs by SRB assay; type: functional; settings: K562, 48 h; for CC50: read-out: LC50 (the source's name); how it was run: as §1
SK-BR-3 = experiment: Cytotoxicity against human SKBR3 cells after 48 hrs by SRB assay; type: functional; settings: SK-BR-3, 48 h; how it was run: as §1

C/C=C1\NC(=O)[C@H](Cc2ccccc2)NC(=O)[C@@H](C(C)C)NC(=O)[C@@H]([C@H](C)CC)NC(=O)[C@H](NC(=O)[C@H](NC(=O)[C@H](CCCN)NC(=O)[C@H]2CCCCN2C(=O)[C@H](NC(=O)[C@@H](NC(=O)[C@@H](NC(=O)[C@H](NC(=O)CC[C@@H](C)CC)C(C)C)[C@@H](C)O)C(C)C)C(C)C)[C@H](C)CC)[C@H](C)OC(=O)[C@H](C(C)C)NC1=O
GI50 [1]: 632 nM
GI50 ([1]; read-out: GI50): 894 nM
CC50 [1]: 483 nM
GI50 (HeLa): 3080 nM
TGI (HeLa): 2660 nM
CC50 (HeLa): 1080 nM
GI50 (LoVo [2]): 2250 nM
TGI (LoVo [2]): 2340 nM
CC50 (LoVo [2]): 678 nM
GI50 [3]: 1510 nM
LC50 (concentration giving 50% net cell kill) [3]: 978 nM
TGI [3]: 1450 nM
GI50 (LoVo [4]): 1220 nM
TGI (LoVo [4]): 1820 nM
CC50 (LoVo [4]): 1700 nM
LC50 (A549): 6720 nM
TGI (A549): 8700 nM
GI50 (A549): 8000 nM
GI50 [5]: 786 nM
GI50 ([5]; read-out: GI50): 1390 nM
CC50 [5]: 487 nM
CC50 (DU-145): 1300 nM
CC50 (LNCaP): 1310 nM
TGI (SK-MEL-28): 1470 nM
GI50 (SK-MEL-28): 1590 nM
CC50 (SK-MEL-28): 1360 nM
CC50 (PANC-1): 2020 nM
CC50 (HT-29): 447 nM
CC50 (K562): 2160 nM

C/C=C1\NC(=O)[C@H](Cc2ccccc2)NC(=O)[C@@H](C(C)C)NC(=O)[C@@H]([C@H](C)CC)NC(=O)[C@H](NC(=O)[C@H](NC(=O)[C@H](CCCN)NC(=O)[C@H]2CCCN2C(=O)[C@H](NC(=O)[C@H](CC(C)C)NC(=O)[C@@H](NC(=O)[C@H](NC(=O)CCCC(C)C)C(C)C)[C@@H](C)O)C(C)C)[C@H](C)CC)[C@H](C)OC(=O)[C@H](C(C)C)NC1=O
TGI [1]: 380 nM
GI50 ([1]; read-out: GI50): 350 nM
CC50 [1]: 383 nM
GI50 (HeLa): 1020 nM
TGI (HeLa): 887 nM
CC50 (HeLa): 765 nM
GI50 (LoVo [2]): 312 nM
TGI (LoVo [2]): 324 nM
CC50 (LoVo [2]): 337 nM
GI50 [3]: 939 nM
LC50 (concentration giving 50% net cell kill) [3]: 807 nM
TGI [3]: 871 nM
TGI (SK-BR-3): 482 nM
GI50 (SK-BR-3; read-out: GI50): 445 nM
CC50 (SK-BR-3; read-out: LC50 (the source's name)): 689 nM
LC50 (A549): 1110 nM
TGI (A549): 1190 nM
GI50 (A549): 1280 nM
TGI [5]: 4020 nM
GI50 ([5]; read-out: GI50): 464 nM
CC50 [5]: 375 nM
GI50 (DU-145): 903 nM
GI50 (DU-145; read-out: GI50): 941 nM
CC50 (DU-145): 863 nM
GI50 (LNCaP): 1030 nM
TGI (LNCaP): 1120 nM
CC50 (LNCaP): 1230 nM
TGI (SK-MEL-28): 9120 nM
GI50 (SK-MEL-28): 964 nM
CC50 (SK-MEL-28): 8750 nM
GI50 (PANC-1): 3290 nM
TGI (PANC-1): 4870 nM
CC50 (PANC-1): 2510 nM
GI50 (HT-29): 612 nM
TGI (HT-29): 679 nM
CC50 (HT-29): 479 nM
GI50 (K562): 2100 nM
TGI (K562): 2210 nM
CC50 (K562): 2300 nM

C/C=C1\NC(=O)[C@H](Cc2ccccc2)NC(=O)[C@@H](C(C)C)NC(=O)[C@@H]([C@H](C)CC)NC(=O)[C@H](NC(=O)[C@H](NC(=O)[C@H](CCCN)NC(=O)[C@@H]2CCCN2C(=O)[C@H](NC(=O)[C@@H](NC(=O)[C@@H](NC(=O)[C@H](NC(=O)CC[C@@H](C)CC)C(C)C)[C@@H](C)O)C(C)C)C(C)C)[C@H](C)CC)[C@H](C)OC(=O)[C@H](C(C)C)NC1=O
CC50 [1]: 549 nM
CC50 (HeLa): 1090 nM
CC50 (LoVo [2]): 794 nM
LC50 (concentration giving 50% net cell kill) [3]: 986 nM
CC50 (LoVo [4]): 1870 nM
LC50 (A549): 6780 nM
CC50 [5]: 525 nM
CC50 (DU-145): 1430 nM
CC50 (LNCaP): 1630 nM
CC50 (SK-MEL-28): 1620 nM
CC50 (PANC-1): 2040 nM
CC50 (HT-29): 6760 nM
CC50 (K562): 2180 nM
